Assay outcomes (PubChem BioAssay)
In the library only some 1% were active in any assay of this set; here they are far more common.
UPR XBP1 act: adaptive UPR (XBP1) activation; CHO-XBP1 luciferase reporter, IRE1-XBP1 UPR activation, luminescence; percent of tunicamycin response, DMSO as zero; activation, % at 20 µM; 330,000 compounds, 0.33% hits;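 active means versus positive control, 20 µM dose yields 30% or more activation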
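Material – CHO cell line with stable XBP1 luciferase reporter · Buffer or medium – F12 plus 10% FBS · Compound – single point, 20 µM final compound, 1% DMSO · Schedule – 16-18 h cell attachment at 37 °C, then 6 h compound exposure · Signal – Steady-Glo luminescence read · Benchmarks – high control tunicamycin 10 µg/mL final, low control DMSO vehicle only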
T cell modulator: T cell immune modulation candidate; 2C CD8+ T cell-vesicle binding, flow cytometry; active compounds read low; response (vesicle binding), % at 7 µM; 330,000 compounds, 0.068% hits; AID 2052;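 active means response, share of CD8 T cells binding vesicles, and their 90th percentile fluorescence all below set limits, cut at about 80% in these data, passing the limit was not always enough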;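 further: values below 100% mean blocked vesicle binding to the CD8+ T cells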
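Test system: purified 2C TCR transgenic mouse naive CD8+ T cells. Probe or stimulus: QL9-peptide-loaded Drosophila micro-vesicles bearing Ld, ICAM-1 and B7-1. Incubation: binding step 1.5 h, 37 °C, antibody labelling 20 min, ice. Measured by: flow cytometry of vesicle-bound cells.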
B2AR ag: activates human beta-2 adrenergic receptor causing internalization. P07550. Am2.2-beta2AR cells, FAP receptor internalization, flow cytometry. response, % (no concentration beside the values). 340,000 compounds, 0.43% hits. AID 504454;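 active means response above a set limit, near 3 SD of response in nonfluorescent compounds, cut at about 42% in these data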
Target sequence (P07550 whole entry, looked up): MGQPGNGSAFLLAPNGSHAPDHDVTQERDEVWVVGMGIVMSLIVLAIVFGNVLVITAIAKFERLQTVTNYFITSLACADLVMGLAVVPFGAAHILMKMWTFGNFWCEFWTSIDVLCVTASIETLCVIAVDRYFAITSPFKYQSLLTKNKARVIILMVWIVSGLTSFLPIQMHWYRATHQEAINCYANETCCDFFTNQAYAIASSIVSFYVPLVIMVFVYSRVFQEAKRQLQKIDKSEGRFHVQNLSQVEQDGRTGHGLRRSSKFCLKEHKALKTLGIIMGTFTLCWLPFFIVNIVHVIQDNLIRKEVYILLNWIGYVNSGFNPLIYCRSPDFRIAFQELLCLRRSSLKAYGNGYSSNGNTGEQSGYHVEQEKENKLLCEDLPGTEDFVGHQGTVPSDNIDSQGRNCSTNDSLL
CHOP UPR activ: apoptotic UPR (CHOP) activation; CHO-CHOP luciferase reporter, luminescence; percent of tunicamycin response over DMSO baseline; activation, % at 10 µM; 330,000 compounds, 0.34% hits;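 active means at 10 µM dose, activation of 40% or more, normalized to positive control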
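System: CHO CHOP reporter cells. Amount: 500 cells per well. Buffer or medium: F12 medium, 10% FBS. Compound dosing: one dose, 10 µM in 0.5% DMSO. Incubation: 6 h compound exposure at 37 °C after overnight seeding. Technique: Steady-Glo luciferase luminescence. Benchmarks: tunicamycin and DMSO controls.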
Hits are given with their value; ! = not confirmed by another sample.

O=C1C=CC(O)(c2cc(=O)c3c(O)cc(O)cc3o2)C=C1 was read as UPR XBP1 act inactive, T cell modulator inactive, B2AR ag 45 and CHOP UPR activ inactive.
For CCOC(=O)/C=C/C(=O)OCC(=O)NCc1ccccc1 the results were UPR XBP1 act inactive, T cell modulator inactive, B2AR ag 44 and CHOP UPR activ inactive.
For COc1cc2c3c(c1)C(C)=CC(C)(C)N3C(=O)C2=O the results were UPR XBP1 act inactive, T cell modulator inactive, B2AR ag inactive and CHOP UPR activ inactive.
CCC(=O)Nc1cccc(C(=O)/C=C/c2ccccc2)c1 was read as UPR XBP1 act inactive, T cell modulator inactive, B2AR ag 54 and CHOP UPR activ inactive.
O=C(CSc1nncn1-c1ccccn1)Nc1cccc(Cl)c1 was read as UPR XBP1 act inactive, T cell modulator inactive, B2AR ag inactive and CHOP UPR activ inactive.
For O=C(CCn1c(=O)sc2ccccc21)NCCC1=CCCCC1 the results were UPR XBP1 act inactive, T cell modulator inactive, B2AR ag inactive and CHOP UPR activ inactive.
C[C@H]1[C@H](C)CC[C@]2(C)CC[C@]3(C)C(=CC[C@@H]4[C@@]5(C)CC[C@@H](O)[C@](C)(C(=O)O)[C@@H]5CC[C@]43C)[C@H]12 was read as T cell modulator inactive.
CCC(C)(C)n1nnnc1C(c1ccc(O)c(OC)c1)N1CCc2ccccc2C1 (stereo unspecified) was read as UPR XBP1 act inactive, T cell modulator inactive, B2AR ag inactive and CHOP UPR activ 42.
For COc1ccc(NC(=O)c2ccccn2)cc1OC the results were UPR XBP1 act inactive, T cell modulator inactive, B2AR ag inactive and CHOP UPR activ inactive.
For CCOC(=O)c1ccc(NC(=O)Cn2ncc(Cl)c(Cl)c2=O)cc1 the results were UPR XBP1 act inactive, T cell modulator inactive, B2AR ag 74 and CHOP UPR activ inactive.
Screening CCOC(=O)/C=C(\C)Sc1cc(O)c2ccccc2c1O returned B2AR ag 46.
Cc1ccc(S(=O)(=O)N2CCC(C(=O)Nc3cc(C(F)(F)F)ccc3N3CCOCC3)CC2)cc1C was read as UPR XBP1 act inactive, T cell modulator 48, B2AR ag inactive and CHOP UPR activ inactive.
For CC(C)C(=O)N1CCC2(CC1)Oc1ccc(Cl)cc1C(=O)C21CC(c2cccnc2)=NO1 (stereo unspecified) the results were UPR XBP1 act inactive, T cell modulator 0.0, B2AR ag inactive and CHOP UPR activ inactive.
Screening O=C(CCl)N(c1ccc(Cl)cc1)c1c[nH]c2ccccc12 returned UPR XBP1 act inactive, T cell modulator inactive, B2AR ag 69 and CHOP UPR activ inactive.
Cc1ccc(NC2=CC(=O)C(=O)c3ccccc32)c(C)c1 was read as UPR XBP1 act inactive, T cell modulator inactive, B2AR ag inactive and CHOP UPR activ inactive.
`O=C(O)c1ccc(/C=N/Nc2nnnn2-c2ccccc2)cc1` gave UPR XBP1 act inactive, T cell modulator inactive, B2AR ag inactive and CHOP UPR activ inactive.
For COC(=O)Cn1c(=NC(=O)c2nc3ccccc3s2)sc2cc(S(C)(=O)=O)ccc21 the results were UPR XBP1 act 42, T cell modulator inactive and CHOP UPR activ inactive.
Screening CCC(=O)OCCNc1cc(Sc2nc3ccccc3[nH]2)c2nonc2c1[N+](=O)[O-] returned T cell modulator inactive and B2AR ag 78.
Screening Cc1cc(C)c2sc(N(CCCN(C)C)C(=O)c3ccc(S(=O)(=O)N4CCc5ccccc5C4)cc3)nc2c1 returned UPR XBP1 act inactive, T cell modulator inactive, B2AR ag 51 and CHOP UPR activ inactive.
For CNC(=O)c1cc(C(=O)c2ccc(F)cc2C(F)(F)F)c[nH]1 the results were UPR XBP1 act inactive, T cell modulator 0.0, B2AR ag inactive and CHOP UPR activ inactive.
For CC(C)N1C/C(=C/c2cccnc2)C(=O)/C(=C/c2cccnc2)C1 the results were B2AR ag inactive.
`CCOC(=O)C1CCCN(C2=NC(=O)/C(=C/c3ccc(O)c(OC)c3)S2)C1` (stereo unspecified) gave UPR XBP1 act inactive, T cell modulator inactive, B2AR ag inactive and CHOP UPR activ inactive.
Screening O=C(NCC(c1ccco1)N1CCCCC1)c1ccc(COc2ccccc2)cc1 (stereo unspecified) returned UPR XBP1 act inactive, T cell modulator inactive, B2AR ag inactive and CHOP UPR activ inactive.
Screening COc1cc(CNCCc2ccc(S(N)(=O)=O)cc2)ccc1OCC(=O)N1CCCCC1 returned UPR XBP1 act inactive, T cell modulator 79, B2AR ag inactive and CHOP UPR activ inactive.
`O=C(C(=Cc1ccccc1)CN1CCCCC1)c1ccccc1` gave B2AR ag 49.
For c1ccc(CSc2nnc3c4ccccc4c4ccccc4c3n2)cc1 the results were UPR XBP1 act inactive, T cell modulator inactive and CHOP UPR activ inactive.
O=C1CC(c2nc3ccccc3[nH]2)CN1Cc1ccccc1 (stereo unspecified) was read as UPR XBP1 act inactive, T cell modulator 47, B2AR ag inactive and CHOP UPR activ inactive.
`Cc1ccc(CS(=O)(=O)CCC(=O)NCCN(C)Cc2ccccc2)cc1` gave UPR XBP1 act inactive, T cell modulator inactive, B2AR ag inactive and CHOP UPR activ inactive.
`CCCC(=O)OCCNc1cc(SCc2ccco2)c2nonc2c1[N+](=O)[O-]` gave UPR XBP1 act inactive, T cell modulator inactive, B2AR ag 64 and CHOP UPR activ inactive.
Cc1ncc([N+](=O)[O-])n1Cc1cccc(F)c1 was read as UPR XBP1 act inactive, T cell modulator 72, B2AR ag inactive and CHOP UPR activ inactive.
O=C(C[C@H]1C[C@H](C(=O)N2CCCCC2)[C@@]2(CCc3ccccc3)c3[nH]c4cc(-c5ccco5)ccc4c3CCN2C1=O)NCCN1CCOCC1 was read as UPR XBP1 act inactive, B2AR ag 42 and CHOP UPR activ inactive.
Screening CCCc1ccc(C2=Nn3c(nnc3C(C)C)SC2)cc1 returned UPR XBP1 act inactive, T cell modulator inactive, B2AR ag 66 and CHOP UPR activ inactive.
Cc1c(NC(=O)/C=C/c2cn(-c3ccccc3)nc2-c2ccccc2)c(=O)n(-c2ccccc2)n1C was read as UPR XBP1 act inactive, T cell modulator inactive, B2AR ag inactive and CHOP UPR activ inactive.
For CN(C)/C=N/C(=S)Nc1ccccc1Cl the results were UPR XBP1 act inactive, T cell modulator inactive, B2AR ag inactive and CHOP UPR activ inactive.
For O=C(Nc1cccc(/C=C/c2nc3ccccc3c(=O)[nH]2)c1)c1ccccc1Cl the results were UPR XBP1 act inactive, T cell modulator inactive, B2AR ag inactive and CHOP UPR activ inactive.
`Oc1ccc(COCc2ccccc2)c2cccnc12` gave UPR XBP1 act inactive, T cell modulator inactive, B2AR ag inactive and CHOP UPR activ 74.
`O=C(CN1C(=O)/C(=C2\SC(=S)N(C3CCS(=O)(=O)C3)C2=O)c2ccccc21)Nc1ccccc1` (stereo unspecified) gave UPR XBP1 act inactive, T cell modulator inactive, B2AR ag inactive and CHOP UPR activ inactive.
Screening Cc1c(C(=O)N2CCOCC2)oc2ccc(S(=O)(=O)N3CCCC3)cc12 returned UPR XBP1 act inactive, T cell modulator inactive, B2AR ag inactive and CHOP UPR activ inactive.
